Legend:
Staphylococcus aureus [1] = experiment: In vitro antimicrobial activity against Staphylococcus aureus X400 strain; type: functional
Streptococcus pneumoniae = experiment: In vitro antimicrobial activity against Streptococcus pneumoniae PARK strain; type: functional
[2] = test system: Staphylococcus epidermidis; experiment: In vitro antimicrobial activity against Staphylococcus epidermidis 222 strain; type: functional
Staphylococcus aureus [3] = experiment: In vitro antimicrobial activity against Staphylococcus aureus S13E strain; type: functional
Pseudomonas aeruginosa [4] = experiment: Antimicrobial activity against Pseudomonas PS18 strain; type: functional
Staphylococcus aureus [5] = experiment: In vitro antimicrobial activity against Staphylococcus aureus X1.1 strain; type: functional
Pseudomonas aeruginosa [6] = experiment: In vitro antimicrobial activity against Pseudomonas X239 strain; type: functional
Haemophilus influenzae = experiment: In vitro antimicrobial activity against Haemophilus influenzae C.L. strain; type: functional
Escherichia coli = experiment: In vitro evaluation of antimicrobial activity against Escherichia coli EC14 strain; type: functional
Klebsiella = experiment: In vitro antimicrobial activity against Klebsiella X26 strain; type: functional
[7] = test system: Staphylococcus epidermidis; experiment: In vitro antimicrobial activity against Staphylococcus epidermidis 270 strain; type: functional
Enterobacter cloacae = experiment: In vitro evaluation of antimicrobial activity against Enterobacter cloacae EB5 strain; type: functional
Staphylococcus aureus [8] = experiment: Minimum inhibitory concentration against sensitive strain of Staphylococcus aureus 446 in 4% of NaCl; type: functional
Staphylococcus aureus [9] = experiment: Minimum inhibitory concentration against heteroresistant strain of Staphylococcus aureus 430 in 4% of NaCl; type: functional
Staphylococcus aureus [10] = experiment: Minimum inhibitory concentration against homoresistant strain of Staphylococcus aureus 447 in the absence of NaCl; type: functional
Staphylococcus aureus [11] = experiment: Minimum inhibitory concentration against heteroresistant strain of Staphylococcus aureus 430 in the absence of NaCl; type: functional
Staphylococcus aureus [12] = experiment: Minimum inhibitory concentration against methicillin-resistant Staphylococcus aureus 430 (MRSA) in vitro using trypticase soy broth (TSB); type: functional
[13] = Tested against penicillin binding protein 2a (PBP2a) enzyme.
Homo sapiens = organism: Homo sapiens; experiment: In vitro plasma protein binding was evaluated by using Human plasma at 20 ug/mL; type: ADME
Method in brief: (§1)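 Binding was measured by ultrafiltration (Centrifree micropartition) in pooled plasma (ICR mouse, Sprague–Dawley rat, rhesus monkey or human) at a drug concentration of 20 μg/mL.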

Mus musculus = organism: Mus musculus; experiment: In vitro plasma protein binding was evaluated using ICR mouse at 20 ug/mL; type: ADME; method in brief: as §1
Staphylococcus aureus [14] = experiment: Minimum inhibitory concentration against sensitive strain of Staphylococcus aureus 446 in the absence of NaCl; type: functional
Staphylococcus aureus [15] = experiment: Minimum inhibitory concentration against homoresistant strain of Staphylococcus aureus 447 in 4% of NaCl; type: functional
Rattus norvegicus = organism: Rattus norvegicus; experiment: In vitro plasma protein binding was evaluated using Sprauge-Dawley rat at 20 ug/mL; type: ADME; method in brief: as §1
Staphylococcus aureus [16] = experiment: Minimum inhibitory concentration against methicillin-resistant Staphylococcus aureus 430 (MRSA) in vitro using trypticase soy broth (TSB) with 4% NaCl; type: functional

| Structure (SMILES) | MIC (Staphylococcus aureus [1]) [µg/mL] | MIC (Streptococcus pneumoniae) [µg/mL] | MIC [2] [µg/mL] | MIC (Staphylococcus aureus [3]) [µg/mL] | MIC (Pseudomonas aeruginosa [4]) [µg/mL] | MIC (Staphylococcus aureus [5]) [µg/mL] | MIC (Pseudomonas aeruginosa [6]) [µg/mL] | MIC (Haemophilus influenzae) [µg/mL] | MIC (Escherichia coli) [µg/mL] | MIC (Klebsiella) [µg/mL] | MIC [7] [µg/mL] | MIC (Enterobacter cloacae) [µg/mL] | also measured |
| --- | --- | --- | --- | --- | --- | --- | --- | --- | --- | --- | --- | --- | --- |
| C[n+]1ccc2sc(SC3=C(C(=O)[O-])N4C(=O)[C@@H]([N-]C(=O)/C(=N/OCCF)c5csc(N)n5)[C@H]4CC3)nc2c1.[Na+] | 128 | 0.15 | 2 | 16 | 32 | 2 | 32 | 0.06 | 0.25 | 0.03 | 8 | 4 | – |
| Nc1nc(/C(=N\OCCF)C(=O)N[C@@H]2C(=O)N3C(C(=O)[O-])=C(Sc4nc5c(N)ncnc5s4)CC[C@H]23)cs1.[Na+] | 32 | < 0.008 | 0.5 | 16 | 64 | 0.125 | > 128 | 0.03 | 0.25 | 0.03 | 2 | 1 | – |
| Nc1nc(/C(=N\OCCF)C(=O)N[C@@H]2C(=O)N3C(C(=O)[O-])=C(Sc4nc5ccc([N+](=O)[O-])cc5s4)CC[C@H]23)cs1.[Na+] | 2 | < 0.008 | 0.5 | 2 | 64 | 0.06 | > 128 | 0.03 | 0.25 | 0.06 | 0.5 | 1 | MIC (Staphylococcus aureus [8]): 0.25 µg/mL; MIC (Staphylococcus aureus [9]): 1 µg/mL; MIC (Staphylococcus aureus [10]): 1.9 µg/mL; MIC (Staphylococcus aureus [11]): 1 µg/mL; MIC (Staphylococcus aureus [12]): 0.5 µg/mL; IC50 [13]: 0.85 µg/mL; Bound (Homo sapiens): > 99.2%; Bound (Mus musculus): 96.9%; MIC (Staphylococcus aureus [14]): 0.25 µg/mL; MIC (Staphylococcus aureus [15]): 1.9 µg/mL; Bound (Rattus norvegicus): 98.3%; MIC (Staphylococcus aureus [16]): 1 µg/mL |
| Nc1nc(/C(=N\OCCF)C(=O)N[C@@H]2C(=O)N3C(C(=O)[O-])=C(Sc4nc5cccnc5s4)CC[C@H]23)cs1.[Na+] | 16 | < 0.008 | 1 | 8 | 64 | 0.25 | > 128 | 0.03 | 0.25 | 0.03 | 4 | 2 | – |
| Nc1nc(/C(=N\OCCF)C(=O)N[C@@H]2C(=O)N3C(C(=O)[O-])=C(Sc4nc(-c5cccnc5)cs4)CC[C@H]23)cs1.[Na+] | 32 | < 0.008 | 0.5 | 8 | 64 | 0.25 | > 128 | 0.015 | 0.25 | 0.03 | 2 | 2 | – |
| Nc1nc(/C(=N\OCCF)C(=O)N[C@@H]2C(=O)N3C(C(=O)[O-])=C(Sc4nc(-c5ccncc5)cs4)CC[C@H]23)cs1.[Na+] | 32 | < 0.008 | 0.5 | 8 | > 128 | 0.125 | > 128 | 0.03 | 0.25 | 0.03 | 2 | 2 | – |
| Nc1nc(/C(=N\OCCF)C(=O)N[C@@H]2C(=O)N3C(C(=O)[O-])=C(Sc4nc(-c5ccccc5)cs4)CC[C@H]23)cs1.[Na+] | 4 | < 0.008 | 0.25 | 4 | 64 | 0.125 | 8 | 0.03 | 0.25 | 0.015 | 0.5 | 1 | – |
| Nc1nc(/C(=N\OCCF)C(=O)N[C@@H]2C(=O)N3C(C(=O)[O-])=C(Sc4nc5ccccc5s4)CC[C@H]23)cs1.[Na+] | 4 | < 0.008 | 0.25 | 4 | 128 | 0.125 | 16 | 0.03 | 0.25 | 0.03 | 0.5 | 1 | MIC (Staphylococcus aureus [12]): 0.5 µg/mL; IC50 [13]: 3.5 µg/mL; MIC (Staphylococcus aureus [16]): 1 µg/mL |
| Cc1cnc(SC2=C(C(=O)[O-])N3C(=O)[C@@H](NC(=O)/C(=N/OCCF)c4csc(N)n4)[C@H]3CC2)s1.[Na+] | 128 | < 0.008 | 1 | 32 | 32 | 0.5 | 64 | < 0.008 | 0.5 | 0.03 | 4 | 2 | – |

— ChEMBL document CHEMBL1127066, “Discovery and structure-activity relationship of a series of 1-carba-1-dethiacephems exhibiting activity against methicillin-resistant Staphylococcus aureus” (J Med Chem, 1993)
